The subject of one data set is CWR22Rv1 cells. Description: Cell growth assay. It counts as cell-based. Conditions: for cell growth, 3 days: CWR22Rv1, FBS, 5 μM Abi, 20 μM Enza, 20 μM Apal, 0.25-1.0 μM ARVibs, Fig.4A-4B.
A further data set relates to C4-2B MDVR cells. Description: Cell growth assay. It is filed as cell-based. To be noted: for cell growth, 3 days: FBS, 5 μM Abi, 20 μM Enza, 20 μM Apal, 0.25-1.0 μM ARVibs, Fig.4A-4B.
Data set [1] has as its system AR-V7 and AR mutants (T878A, K581R, V716M, L702H). Description: PSA luciferase reporter, AR-V7 and AR mutants in 293 cells. It is filed as cell-based. Conditions: FBS conditions, 16 hours, Fig.2G. The gist of the method:
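293 cells in FBS medium transfected with vector, AR-V7 or mutant AR (T878A, K581R, L702H, V716M) plus a PSA promoter–luciferase plasmid. Then exposed to anti-androgens or test compound for 16 h before luciferase read-out. Mean ± SD of three independent experiments.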

For the next data set, the system named is VCaP xenografts. As to the kind of experiment: Relapsed VCaP tumor model, combination with Enza. It is filed as in vivo, mice. To be noted: relapsed VCaP tumors.
The test system of a further data set is wild-type AR (WT-AR). As to the kind of experiment: PSA luciferase reporter, WT-AR in 293 cells. It counts as cell-based. To be noted: FBS conditions, 16 hours, Fig.2G. In general terms: Reporter assays use an easily measured gene product as a stand-in for the process of interest.
The next data set relates to AR. Description: Western blot of AR expression in CWR22Rv1 cells. To be noted: 1 μM, 16 hours. It is filed as cell-based. In general terms: Immunoblotting shows a protein as a band on a membrane.
Another data set has as its system CWR22Rv1 xenografts. As to the kind of experiment: CWR22Rv1 tumor xenografts in SCID mice. It counts as in vivo. To be noted: 25 mg/Kg i.p., Supplementary Fig.6B. The gist of the method: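 C.B17 SCID males, 4–5 weeks old, given 3 million CWR22Rv1 cells mixed 1:1 with matrigel s.c. in flank. Randomized at 50–100 mm3 tumor volume. Test compound 25 mg/kg i.p. vs vehicle (15% Cremophor EL, 82.5% PBS, 2.5% DMSO, i.p.). Calipers twice weekly; volume = L×W×W×0.52. Tumors, liver and kidney harvested and weighed after 3 weeks; liver and kidney H&E stained.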

The test system of the next data set is LuCaP 35CR xenografts. Description: LuCaP35CR PDX model, oral administration. It counts as in vivo, mice. Conditions: 150 mg/Kg p.o.
The conditions of data set [2]: ref [20], [21]; cited from earlier work.

With `C[C@]12CC[C@H](O)CC1=CC[C@@H]1[C@@H]2CC[C@]2(C)C(c3cccnc3)=CC[C@@H]12` [Abi, abiraterone], the “cell growth, 3 days” value with CWR22Rv1 cells and with C4-2B MDVR cells was “resistant” in each case.
As to `CNC(=O)c1ccc(N2C(=S)N(c3cnc(C#N)c(C(F)(F)F)c3)C(=O)C23CCC3)cc1F` [Apal, apalutamide], the “cell growth, 3 days” value in the data set with CWR22Rv1 cells and in the data set with C4-2B MDVR cells was “resistant” each time. Further, the “transcriptional activity mediated by AR-V7 and AR mutants” value (from here on “transcriptional activity mediated”) in data set [1] is reported as “could not suppress”.
Turning to `CNC(=O)c1ccc(N2C(=S)N(c3ccc(C#N)c(C(F)(F)F)c3)C(=O)C2(C)C)cc1F` [Enza, enzalutamide], the “cell growth, 3 days” value in the data set on CWR22Rv1 cells and with C4-2B MDVR cells was “resistant” each time. For the same molecule, the “tumor PSA expression (mouse serum), single treatment” value in the data set on VCaP xenografts (Fig.6F) is recorded as “slightly, but insignificantly, suppressed”. Besides, in the data set on VCaP xenografts (Enza 20 mg/Kg p.o., ARVib-7 75 mg/Kg orally, Fig.6C-6E), the “tumor growth, single treatment” value was “insignificantly inhibited”. The “transcriptional activity mediated” value in [1] is “could not suppress”.
As to `CC(O)(CS(=O)(=O)c1ccc(F)cc1)C(=O)Nc1ccc(C#N)c(C(F)(F)F)c1` (centres unmarked) [bicalutamide], in the data set on wild-type AR (WT-AR), the WT-AR transcriptional activity entry is listed as “suppress”. Besides, the “transcriptional activity mediated” value in data set [1] is reported as “could not suppress”.
In the case of `O=C(Nc1ccc([N+](=O)[O-])cc1Cl)c1cc(Cl)ccc1O` [niclosamide], the “inhibition of AR expression” value with AR (dose series, Fig.1C left) came to 84.42%; in the data set with AR (western blot, Fig.1B), 89.73%. Further, the “enhancement of Enza treatment (cell growth)” value is reported as “profoundly enhanced” with CWR22Rv1 cells (CWR22Rv1, 0.5 μM with 20 μM Enza, 3 days, Fig.6A) and “profoundly enhanced” with C4-2B MDVR cells (0.25 μM with 20 μM Enza, 3 days, Supplementary Fig.6E). In addition, the mouse body weight entry in the data set on CWR22Rv1 xenografts was “did not affect”. Besides, in the data set with LuCaP 35CR xenografts (Fig.5C), the “suppression of tumor growth / tumor volume compared to vehicle control” value was determined as 50%. In addition, the “tumor PSA expression (mouse serum)” value in the data set on LuCaP 35CR xenografts (Fig.5F) is “slightly suppressed”. For the same molecule, the bioavailability in [2] was ~ 10%.

These data come from article PMC8413131 (Oncogene, 2021).
